Shown are actives, neighbours in structure and some others; about 1.5% of the full set was active somewhere.
LANA-H2A inh: blocks KSHV LANA binding to histone H2A/H2B; cell-free LANA-H2A/H2B peptide, fluorescence polarization; AID 2629; Q9QR71; inhibition, % (no concentration beside the values); 320,000 compounds, 0.6% hits; in the data active = inhibition mostly above about 10%, no sharp cut-off; inactive = mostly below about 6.7%
CaV13 FRET inh: Disruptors of the CACNA1D IQ motif to Ca2+-dependent inactivation inhibitor domain association, primary screening, Förster resonance energy transfer in intact living …. HEK cells, CFP/YFP FRET ICDI-IQ, plate reader, 10 min; percent FRET-ratio fall versus neutral wells. inhibition, % at 12.3 µM. 340,000 compounds, 0.098% hits;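 active = mean replicate inhibition of at least 30% and at least 1% of replicates passing that level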;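 note: 0% = median of the neutral control wells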
C-LANA FP: inhibitors of KSHV LANA C-terminal domain DNA binding; MBP-C-LANA/FAM-LBS DNA binding, fluorescence polarization; inhibition, % at 9 µM; 340,000 compounds, 0.078% hits; AID 504423;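 active = highest replicate inhibition at or above 60% at 9 µM, even if other replicates fall short; inactive = all replicates below 60% inhibition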;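 note: 0% = neutral control wells and 100% = 4 µM acridine orange control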
CAL PDZ FP-1: blocks peptide binding to the human CAL PDZ domain; 300,000 compounds, 0.92% hits; purified CAL PDZ, TMR-peptide fluorescence polarization, 1 h; inhibition, % at 24.9 µM;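 active = mean inhibition of at least 30% with at least half of replicates also reaching 30%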;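 note: 0% = DMSO neutral control and 100% = excess unlabeled competitor peptide PRC23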
Keap1 Nrf2 FP: inhibitors of human Keap1-Nrf2 protein-protein interaction. 340,000 compounds, 0.15% hits. AID 504523. Q14145. Keap1 Kelch-Nrf2 peptide fluorescence polarization, 1536-well. inhibition, % at 9.4 µM; in the data active = inhibition above about 12%;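 note: human Keap1 Kelch domain with fluorescein labeled Nrf2 9mer peptide probe; 0% = neutral control wells and 100% = peptide positive control; higher means more block of Keap1 binding to Nrf2 peptide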
Target sequence (Q14145 whole entry, looked up, the tested form may be a part): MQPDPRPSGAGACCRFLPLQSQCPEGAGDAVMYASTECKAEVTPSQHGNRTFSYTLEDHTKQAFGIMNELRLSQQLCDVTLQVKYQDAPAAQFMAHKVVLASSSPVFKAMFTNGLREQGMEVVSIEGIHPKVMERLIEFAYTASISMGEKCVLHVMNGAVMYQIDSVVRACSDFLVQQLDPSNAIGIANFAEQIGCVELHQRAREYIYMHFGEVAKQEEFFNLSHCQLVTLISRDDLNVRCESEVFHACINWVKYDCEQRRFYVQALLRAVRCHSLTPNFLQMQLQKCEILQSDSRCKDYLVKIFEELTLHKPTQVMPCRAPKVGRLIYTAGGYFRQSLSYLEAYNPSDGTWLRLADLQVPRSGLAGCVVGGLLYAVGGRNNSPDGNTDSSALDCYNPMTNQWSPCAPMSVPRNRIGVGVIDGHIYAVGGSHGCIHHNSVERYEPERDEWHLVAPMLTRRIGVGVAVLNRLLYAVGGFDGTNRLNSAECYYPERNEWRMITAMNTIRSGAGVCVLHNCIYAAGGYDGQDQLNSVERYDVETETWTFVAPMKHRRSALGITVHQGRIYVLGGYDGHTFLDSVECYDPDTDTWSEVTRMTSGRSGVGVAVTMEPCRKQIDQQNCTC
CAL PDZ FP-2: human CAL PDZ-peptide interaction inhibition. Q9HD26. purified CAL PDZ, TMR-peptide fluorescence polarization, 1 h. inhibition, % at 20 µM. 330,000 compounds, 0.02% hits. AID 504414;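 active = highest replicate inhibition of at least 40%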;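 note: plate controls were DMSO neutral control wells for no effect and unlabeled competitor peptide control wells for full effect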
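Test system: purified CerCALP PDZ construct; Compound dosing: one concentration, 20 µM compound; Also added: TMR-labelled reporter peptide T*-PRC34 bound in PDZ groove; Read-out: inhibition from polarization loss; Controls: unlabelled peptide and DMSO controls; Signal: FP readout, S and P plane fluorescence; Incubation: 1 h at RT.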
Starred values were filed as active, the others as inactive.

CCOC(=O)Nc1ccc(Oc2ccccc2)cc1 was read as LANA-H2A inh 0, CaV13 FRET inh -5, C-LANA FP 2, CAL PDZ FP-1 -2, Keap1 Nrf2 FP 6 and CAL PDZ FP-2 -1.
For Cc1ccc(C(=O)OCC(=O)NCCN2C(=O)CSC2=O)cc1[N+](=O)[O-] the results were LANA-H2A inh 2, CaV13 FRET inh -2, C-LANA FP -1, CAL PDZ FP-1 3, Keap1 Nrf2 FP -2 and CAL PDZ FP-2 -1.
For O=C(Nc1ccc(Cl)cc1)NC1CCCC1Cc1ccco1 (centres undefined) the results were LANA-H2A inh 17*, C-LANA FP 1, CAL PDZ FP-1 -4, Keap1 Nrf2 FP -8 and CAL PDZ FP-2 -2.
For CCCN(Cc1ccccc1)C(=S)Nc1ccc(C(C)=O)cc1 the results were LANA-H2A inh 3, CaV13 FRET inh -5, C-LANA FP 0, CAL PDZ FP-1 3, Keap1 Nrf2 FP -7 and CAL PDZ FP-2 0.
CC(C)C[C@H](NC(=O)c1ccco1)C(=O)N1CCC[C@H]1C(=O)NCc1ccccc1 was read as CaV13 FRET inh -8.
For O=C(Nc1ccc(Oc2ccsc2C(=O)O)cc1)c1ccccc1F the results were LANA-H2A inh 0, CaV13 FRET inh -5, C-LANA FP 1, CAL PDZ FP-1 -3, Keap1 Nrf2 FP 0 and CAL PDZ FP-2 -1.
Screening O=C(CCN1CCN(Cc2ccccc2)CC1)NNC(=O)Nc1cccc([N+](=O)[O-])c1 returned LANA-H2A inh 16*, C-LANA FP -1, CAL PDZ FP-1 4, Keap1 Nrf2 FP 2 and CAL PDZ FP-2 -1.
Cc1ccc(OCC(=O)N2CC(C)OC(C)C2)c([N+](=O)[O-])n1 (centres undefined) was read as LANA-H2A inh 0, CaV13 FRET inh -3, C-LANA FP -2, CAL PDZ FP-1 46*, Keap1 Nrf2 FP -2 and CAL PDZ FP-2 7.
For CCn1cnc2sc(C(=O)Oc3cccc(C)c3)c(C)c2c1=O the results were LANA-H2A inh 3, CaV13 FRET inh 3, C-LANA FP 3, CAL PDZ FP-1 42*, Keap1 Nrf2 FP -2 and CAL PDZ FP-2 0.
COc1ccc(NC(=O)Cn2cnc3ccccc3c2=O)cc1OC was read as LANA-H2A inh 16, CaV13 FRET inh -4, C-LANA FP 0, Keap1 Nrf2 FP -1 and CAL PDZ FP-2 0.
COc1ccc(CCN2CCCC(CN(C)C(=O)c3ccoc3)C2)cc1 (centres undefined) was read as LANA-H2A inh 15*, CaV13 FRET inh -3, C-LANA FP -2, CAL PDZ FP-1 -4, Keap1 Nrf2 FP 1 and CAL PDZ FP-2 0.
Screening O=C(CSc1cc(Cl)ccc1Cl)NC1CCCc2ccccc21 (centres undefined) returned LANA-H2A inh -3, CaV13 FRET inh -16, C-LANA FP 1, CAL PDZ FP-1 -6, Keap1 Nrf2 FP 5 and CAL PDZ FP-2 -3.
For CCCN1C(=O)c2n[nH]c(C)c2C1c1ccc2c(c1)OCO2 (centres undefined) the results were CaV13 FRET inh -5.
`CCN(CCn1cccn1)C(=O)c1cc(COc2ccc(F)c(F)c2)on1` gave LANA-H2A inh 0, CaV13 FRET inh -2, C-LANA FP 0, CAL PDZ FP-1 57*, Keap1 Nrf2 FP -2 and CAL PDZ FP-2 0.
`CC1=C(C(=O)N2CCN(c3cc(C)ccc3C)CC2)C2(CCCCC2)OC1=O` gave LANA-H2A inh 1, CaV13 FRET inh 47*, C-LANA FP 12, Keap1 Nrf2 FP 0 and CAL PDZ FP-2 -1.
`O=C(N/N=C/c1sc2ccccc2c1O)c1cccc2ccccc12` gave LANA-H2A inh active, CaV13 FRET inh -10, C-LANA FP -2, CAL PDZ FP-1 1, Keap1 Nrf2 FP -18 and CAL PDZ FP-2 0.
`COc1cccc(C(=O)NC(=S)Nc2ccc(N3CCCC3)cc2)c1` gave LANA-H2A inh 0, C-LANA FP 1, CAL PDZ FP-1 -2, Keap1 Nrf2 FP -2 and CAL PDZ FP-2 1.
`CCOc1ccc(NC(=O)CN(C)CC(=O)NC2CCCc3ccccc32)cc1OCC` (centres undefined) gave LANA-H2A inh -1, CaV13 FRET inh -5, C-LANA FP -1, CAL PDZ FP-1 40*, Keap1 Nrf2 FP -4 and CAL PDZ FP-2 0.

Assay outcomes from PubChem.
